Source: ChEMBL document CHEMBL1138715, “Isoxazole-3-hydroxamic acid derivatives as peptide deformylase inhibitors and potential antibacterial agents” (Bioorg Med Chem Lett, 2004)
≈ marks a conversion by molar mass, not a printed value.

Experiments:
Type in all cases: functional
[1] = system: Staphylococcus aureus; test: In vitro inhibitory activity against Staphylococcus aureus
Method in brief: (§1)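 Enzyme inhibition of peptide deformylase (PDF) from E. coli or S. aureus, in vitro. IC50 reported in µM as the mean of three experiments.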

[2] = system: Escherichia coli; test: In vitro inhibitory activity against Escherichia coli; method in brief: as §1
[3] = system: Escherichia coli; test: In vitro antibacterial activity against Escherichia coli mutant strain EC-AH547
Method in brief: (§2)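 MICs in µg/mL, determined by dilution susceptibility testing in liquid culture under NCCLS standard conditions for aerobically growing bacteria. Strains: EC-AH547, a tolC E. coli mutant with reduced efflux-pump activity; SA-101, a multiresistant S. aureus; SA-ATCC-25923, wild-type S. aureus.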

[4] = system: Escherichia coli; test: In vitro antibacterial activity against Escherichia coli wild type EC-ATCC-25922
Method in brief: (§3)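 MIC, the lowest inhibiting concentration in µg/mL, determined in liquid culture by NCCLS standard dilution susceptibility conditions for aerobically growing bacteria. EC-ATCC-25922 is wild-type E. coli; EC-DC2 is a hyperpermeable E. coli strain.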

[5] = system: Escherichia coli; test: In vitro antibacterial activity against Escherichia coli hyperpermeable strain EC-DC2; method in brief: as §3
[6] = system: Staphylococcus aureus; test: In vitro antibacterial activity against Staphylococcus aureus wild type SA-ATCC-25923; method in brief: as §2
[7] = system: Staphylococcus aureus; test: In vitro antibacterial activity against Staphylococcus aureus multi-resistant strain SA-101; method in brief: as §2

Compound | IC50 [1] | further results
O=C(NO)c1cc(CS(=O)(=O)c2cccc(Cl)c2)on1 | 1.7 µM | –
CC(C)c1ccccc1S(=O)(=O)Cc1cc(C(=O)NO)no1 | 3.4 µM | –
CC(=O)Nc1ccc(SCc2cc(C(=O)NO)no2)cc1 | 42 µM | –
CC(C)c1ccccc1SCc1cc(C(=O)NO)no1 | 7.6 µM | –
COc1ccc(SCc2cc(C(=O)NO)no2)cc1 | 24 µM | –
Cc1ccc(S(=O)(=O)Cc2cc(C(=O)NO)no2)cc1 | 1.4 µM | IC50 [2]: 11.5 µM
O=C(NO)c1cc(CSc2cccc(Br)c2)on1 | 2 µM | –
O=C(NO)c1cc(CSc2ccccc2Br)on1 | 4.9 µM | –
O=C(NO)c1cc(CSc2ccc(F)cc2)on1 | 1.5 µM | –
O=C(NO)c1cc(CSc2cccc(Cl)c2)on1 | 2.3 µM | MIC [3]: 64 µg/mL (≈ 225 µM); MIC [4]: > 128 µg/mL; MIC [5]: 32 µg/mL (≈ 112 µM); MIC [6]: > 128 µg/mL
O=C(NO)c1cc(CSc2ccc(Cl)c(Cl)c2)on1 | 2 µM | MIC [3]: 16 µg/mL (≈ 50.1 µM); MIC [4]: > 128 µg/mL; MIC [5]: 32 µg/mL (≈ 100 µM); MIC [6]: 128 µg/mL (≈ 401 µM); MIC [7]: 128 µg/mL (≈ 401 µM)
COc1cccc(S(=O)(=O)Cc2cc(C(=O)NO)no2)c1 | 6.5 µM | –
COc1cccc(SCc2cc(C(=O)NO)no2)c1 | 2.2 µM | MIC [3]: 128 µg/mL (≈ 457 µM); MIC [4]: > 128 µg/mL; MIC [5]: 128 µg/mL (≈ 457 µM); MIC [6]: > 128 µg/mL
O=C(NO)c1cc(CS(=O)(=O)c2ccc(Cl)cc2)on1 | 0.8 µM | –
O=C(NO)c1cc(CSc2ccccc2C(F)(F)F)on1 | 9.3 µM | –
Cc1ccc(SCc2cc(C(=O)NO)no2)cc1 | 4 µM | –
O=C(NO)c1cc(CSCc2cccc(C(F)(F)F)c2)on1 | 2.2 µM | –
Cc1ccc([S+]([O-])Cc2cc(C(=O)NO)no2)cc1 (stereo not given) | 0.9 µM | –
O=C(NO)c1cc(CSc2ccc(C(F)(F)F)cc2)on1 | 8.7 µM | –
O=C(NO)c1cc(CSc2ccc(Cl)cc2)on1 | 1.3 µM | MIC [3]: 64 µg/mL (≈ 225 µM); MIC [4]: 128 µg/mL (≈ 450 µM); MIC [5]: 32 µg/mL (≈ 112 µM); MIC [6]: > 128 µg/mL
Cc1cc(C)c(SCc2cc(C(=O)NO)no2)c(C)c1 | 37.7 µM | –
O=C(NO)c1cc(CSc2ccccc2Cl)on1 | 3.8 µM | –
